{"source": "ChEMBL document CHEMBL2434863", "about": "“Synthesis and in vitro/in vivo antibacterial activity of oxazolidinones having thiocarbamate at C-5 on the A-ring and an amide- or urea-substituted [1,2,5]triazepane or [1,2,5]oxadiazepane as the C-ring” (Eur J Med Chem, 2013)", "key": {"[1]": {"system": "Enterococcus faecium", "assay": "Antibacterial activity against Enterococcus faecium SR7940 clinical isolate assessed as growth inhibition by broth microdilution method", "type": "functional"}, "[2]": {"molecular_target": "T1, MAO-A (Rattus norvegicus, UniProt P21396)", "T1 sequence (P21396 whole entry)": "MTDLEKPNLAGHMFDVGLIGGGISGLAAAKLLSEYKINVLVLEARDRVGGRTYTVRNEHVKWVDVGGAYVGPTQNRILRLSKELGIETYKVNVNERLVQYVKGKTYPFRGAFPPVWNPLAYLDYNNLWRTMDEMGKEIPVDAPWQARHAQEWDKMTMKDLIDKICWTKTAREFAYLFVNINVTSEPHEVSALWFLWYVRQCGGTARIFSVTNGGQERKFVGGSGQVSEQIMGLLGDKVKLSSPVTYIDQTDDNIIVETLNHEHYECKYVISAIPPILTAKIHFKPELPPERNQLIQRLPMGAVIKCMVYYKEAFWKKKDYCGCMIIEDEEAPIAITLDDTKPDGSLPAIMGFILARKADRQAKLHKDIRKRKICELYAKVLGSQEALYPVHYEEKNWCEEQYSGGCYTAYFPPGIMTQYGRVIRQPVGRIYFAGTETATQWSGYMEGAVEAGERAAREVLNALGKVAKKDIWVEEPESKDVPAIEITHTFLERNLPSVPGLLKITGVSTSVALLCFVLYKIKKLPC", "assay": "Inhibition of MAO-A in rat forebrain using [14C]5-HT as substrate at 30 uM incubated for 20 mins prior to substrate addition measured after 5 mins by liquid scintillation counting analysis", "type": "tissue-based", "details": "probe [14C]5-HT"}, "[3]": {"system": "Staphylococcus aureus", "assay": "Antibacterial activity against Staphylococcus aureus Smith assessed as growth inhibition by broth microdilution method", "type": "functional"}, "[4]": {"system": "Staphylococcus aureus", "assay": "Potency index, ratio of linezolid ED50 to compound ED50 for methicillin-resistant Staphylococcus aureus SR3637 infected in iv dosed JCL/ICR mouse systemic infection model", "type": "functional"}, "[5]": {"system": "Moraxella catarrhalis", "assay": "Antibacterial activity against Moraxella catarrhalis SR26840 clinical isolate assessed as growth inhibition by broth microdilution method", "type": "functional"}, "[6]": {"molecular_target": "Cytochrome P450 2D6 (Homo sapiens, UniProt P10635)", "sequence (P10635 whole entry)": "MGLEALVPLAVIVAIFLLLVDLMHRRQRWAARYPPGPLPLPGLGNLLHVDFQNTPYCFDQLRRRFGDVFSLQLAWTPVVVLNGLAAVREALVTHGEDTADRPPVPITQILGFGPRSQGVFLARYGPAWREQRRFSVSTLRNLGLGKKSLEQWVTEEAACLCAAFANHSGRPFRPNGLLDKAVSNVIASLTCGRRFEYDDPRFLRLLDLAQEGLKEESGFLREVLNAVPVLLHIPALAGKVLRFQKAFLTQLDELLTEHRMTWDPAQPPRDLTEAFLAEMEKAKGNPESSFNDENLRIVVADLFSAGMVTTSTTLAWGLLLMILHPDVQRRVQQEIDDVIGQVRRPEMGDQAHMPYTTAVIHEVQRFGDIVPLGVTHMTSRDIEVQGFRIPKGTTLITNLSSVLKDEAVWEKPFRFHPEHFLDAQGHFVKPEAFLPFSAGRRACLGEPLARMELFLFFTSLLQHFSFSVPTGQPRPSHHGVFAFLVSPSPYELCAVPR", "assay": "Inhibition of CYP2D6 in human liver microsomes assessed as dextromethorphan O-demethylation after 20 mins by LC/MS/MS analysis", "type": "ADME, Microsome"}, "[7]": {"system": "Staphylococcus aureus", "assay": "Antibacterial activity against methicillin-resistant Staphylococcus aureus SR3637 infected in JCL/ICR mouse systemic infection model assessed as mortality administered as iv measured over 7 days", "type": "functional", "details": "168 h", "in_short": "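Lethal systemic infection model in mice; test agents were given intravenously.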"}, "[8]": {"system": "Staphylococcus aureus", "assay": "Antibacterial activity against methicillin-resistant Staphylococcus aureus SR3637 assessed as growth inhibition by broth microdilution method", "type": "functional"}, "[9]": {"system": "Streptococcus pneumoniae", "assay": "Antibacterial activity against Streptococcus pneumoniae SR26207 clinical isolate assessed as growth inhibition by broth microdilution method", "type": "functional"}, "[10]": {"system": "Staphylococcus aureus", "assay": "Antibacterial activity against Staphylococcus aureus SR20549 clinical isolate assessed as growth inhibition by broth microdilution method", "type": "functional"}, "[11]": {"molecular_target": "T2, Cytochrome P450 1A2 (Homo sapiens, UniProt P05177)", "T2 sequence (P05177 whole entry)": "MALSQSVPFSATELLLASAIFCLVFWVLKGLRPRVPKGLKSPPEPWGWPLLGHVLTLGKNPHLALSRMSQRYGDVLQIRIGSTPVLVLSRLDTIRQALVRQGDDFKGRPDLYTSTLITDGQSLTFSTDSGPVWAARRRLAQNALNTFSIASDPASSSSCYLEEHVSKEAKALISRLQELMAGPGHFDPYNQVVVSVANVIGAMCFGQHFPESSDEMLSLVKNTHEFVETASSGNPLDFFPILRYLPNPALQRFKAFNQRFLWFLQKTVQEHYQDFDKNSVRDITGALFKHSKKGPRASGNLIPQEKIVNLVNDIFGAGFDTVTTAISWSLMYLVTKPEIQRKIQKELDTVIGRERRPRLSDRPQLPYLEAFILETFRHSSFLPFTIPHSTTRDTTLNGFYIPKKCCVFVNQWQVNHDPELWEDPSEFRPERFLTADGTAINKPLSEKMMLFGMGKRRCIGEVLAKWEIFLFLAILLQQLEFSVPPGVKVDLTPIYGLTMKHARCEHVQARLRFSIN", "assay": "Inhibition of CYP1A2 in human liver microsomes assessed as ethoxyresorufin O-deethylation after 20 mins by fluorescence plate reader analysis", "type": "ADME, Microsome"}, "[12]": {"system": "Enterococcus faecalis", "assay": "Antibacterial activity against Enterococcus faecalis SR1004 clinical isolate assessed as growth inhibition by broth microdilution method", "type": "functional"}, "[13]": {"molecular_target": "Cytochrome P450 3A4 (Homo sapiens, UniProt P08684)", "sequence (P08684 whole entry)": "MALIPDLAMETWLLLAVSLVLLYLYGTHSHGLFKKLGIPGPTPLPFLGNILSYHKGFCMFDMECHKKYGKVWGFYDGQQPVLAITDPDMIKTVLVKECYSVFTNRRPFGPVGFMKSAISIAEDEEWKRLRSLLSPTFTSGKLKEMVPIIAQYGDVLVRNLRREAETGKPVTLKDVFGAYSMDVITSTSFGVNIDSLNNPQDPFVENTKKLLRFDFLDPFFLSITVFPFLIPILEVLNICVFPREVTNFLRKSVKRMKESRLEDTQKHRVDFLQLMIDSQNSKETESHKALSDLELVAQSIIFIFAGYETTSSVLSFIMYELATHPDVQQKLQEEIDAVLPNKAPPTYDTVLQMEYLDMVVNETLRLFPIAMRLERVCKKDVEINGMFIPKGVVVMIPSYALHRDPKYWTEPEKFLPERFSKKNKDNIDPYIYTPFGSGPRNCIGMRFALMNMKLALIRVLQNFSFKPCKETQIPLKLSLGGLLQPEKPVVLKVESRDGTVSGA", "assay": "Inhibition of CYP3A4 in human liver microsomes assessed as terfenadine hydroxylation after 20 mins by LC/MS/MS analysis", "type": "ADME, Microsome"}, "[14]": {"molecular_target": "Cytochrome P450 2C9 (Homo sapiens, UniProt P11712)", "sequence (P11712 whole entry)": "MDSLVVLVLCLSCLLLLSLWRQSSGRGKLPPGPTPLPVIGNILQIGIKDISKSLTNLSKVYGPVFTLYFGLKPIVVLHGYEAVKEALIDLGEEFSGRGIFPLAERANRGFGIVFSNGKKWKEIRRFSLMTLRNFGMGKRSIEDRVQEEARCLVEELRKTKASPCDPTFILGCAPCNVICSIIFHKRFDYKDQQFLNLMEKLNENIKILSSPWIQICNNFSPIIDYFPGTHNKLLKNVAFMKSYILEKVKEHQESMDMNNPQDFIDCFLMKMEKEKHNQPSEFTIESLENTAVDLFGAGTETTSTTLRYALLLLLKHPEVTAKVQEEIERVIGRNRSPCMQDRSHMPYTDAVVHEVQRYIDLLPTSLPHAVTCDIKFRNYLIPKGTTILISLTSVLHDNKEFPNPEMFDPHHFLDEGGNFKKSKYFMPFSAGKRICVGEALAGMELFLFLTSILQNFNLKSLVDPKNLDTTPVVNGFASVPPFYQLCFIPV", "assay": "Inhibition of CYP2C9 in human liver microsomes assessed as tolbutamide hydroxylation after 20 mins by LC/MS/MS analysis", "type": "ADME, Microsome"}, "[15]": {"system": "Staphylococcus aureus", "assay": "Antibacterial activity against linezolid-resistant Staphylococcus aureus NRS271 assessed as growth inhibition by broth microdilution method", "type": "functional"}, "[16]": {"system": "Haemophilus influenzae", "assay": "Antibacterial activity against Haemophilus influenzae SR27914 clinical isolate assessed as growth inhibition by broth microdilution method", "type": "functional"}, "[17]": {"molecular_target": "T3, MAO-B (Rattus norvegicus, UniProt P19643)", "T3 sequence (P19643 whole entry)": "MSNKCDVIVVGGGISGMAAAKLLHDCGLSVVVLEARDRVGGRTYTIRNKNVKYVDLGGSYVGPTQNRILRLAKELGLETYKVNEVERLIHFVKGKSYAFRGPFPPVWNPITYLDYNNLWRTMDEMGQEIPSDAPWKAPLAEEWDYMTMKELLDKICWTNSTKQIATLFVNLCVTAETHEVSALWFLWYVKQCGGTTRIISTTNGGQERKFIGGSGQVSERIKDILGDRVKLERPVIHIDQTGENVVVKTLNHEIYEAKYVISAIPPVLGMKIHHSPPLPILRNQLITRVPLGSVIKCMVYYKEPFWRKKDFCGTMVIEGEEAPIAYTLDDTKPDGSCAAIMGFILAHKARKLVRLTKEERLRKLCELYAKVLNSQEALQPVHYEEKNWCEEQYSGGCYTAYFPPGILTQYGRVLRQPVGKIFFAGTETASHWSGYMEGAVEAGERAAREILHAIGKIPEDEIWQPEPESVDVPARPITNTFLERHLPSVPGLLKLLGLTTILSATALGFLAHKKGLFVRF", "assay": "Inhibition of MAO-B in rat forebrain using [14C]PEA as substrate at 30 uM incubated for 20 mins prior to substrate addition measured after 10 mins by liquid scintillation counting analysis", "type": "tissue-based", "details": "probe [14C]PEA"}}}
{"smiles": "COC(=S)NC[C@H]1CN(c2ccc(N3CCNN(C(=O)C(F)F)CC3)c(F)c2)C(=O)O1", "values": [{"measurement": "MIC", "setting": "[1]", "result": 0.25, "unit": "µg/mL"}, {"measurement": "inhibition at 5 min, 30 µM", "setting": "[2]", "result": 9.2, "unit": "%"}, {"measurement": "MIC", "setting": "[3]", "result": 0.5, "unit": "µg/mL"}, {"measurement": "Ratio ED50", "setting": "[4]", "result": 3}, {"measurement": "MIC", "setting": "[5]", "result": 2, "unit": "µg/mL"}, {"measurement": "IC50", "setting": "[6]", "result": "> 20", "unit": "µM"}, {"measurement": "ED50", "setting": "[7]", "result": 0.77, "unit": "mg/kg"}, {"measurement": "MIC", "setting": "[8]", "result": 0.25, "unit": "µg/mL"}, {"measurement": "MIC", "setting": "[9]", "result": 0.063, "unit": "µg/mL"}, {"measurement": "MIC", "setting": "[10]", "result": 0.125, "unit": "µg/mL"}, {"measurement": "IC50", "setting": "[11]", "result": "> 20", "unit": "µM"}, {"measurement": "MIC", "setting": "[12]", "result": 0.25, "unit": "µg/mL"}, {"measurement": "IC50", "setting": "[13]", "result": "> 20", "unit": "µM"}, {"measurement": "IC50", "setting": "[14]", "result": "> 20", "unit": "µM"}, {"measurement": "MIC", "setting": "[15]", "result": 4, "unit": "µg/mL"}, {"measurement": "MIC", "setting": "[16]", "result": 4, "unit": "µg/mL"}, {"measurement": "inhibition at 10 min, 30 µM", "setting": "[17]", "result": 0.1, "unit": "%"}]}
